Reference: ChEMBL document CHEMBL3044699, “Synthesis and herbicidal activity of N-oxide derivatives” (2000)
Activity calls are given as the source filed them. No cut-off for these calls is given here.

Experiments:
[1] = tested on: Triticum aestivum; assay: Pre-emergence herbicidal activity against Triticum aestivum (wheat) assessed as germination seeds level at 50 mol/ha relative to untreated control; assay type: functional
In short: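 Pre-emergence greenhouse assay on T. aestivum sown in sterilized sand in celled flats, with the medium near neutral pH. Compound was applied in acetone/H₂O, DMSO/H₂O, acetone/DMSO or acetone/DMSO/H₂O/Tween 80 at 6.4–19.6 kg/ha. Percentage of germinated seeds was calculated against untreated control. Atrazine (2.5 kg/ha, 12 mol/ha) was the positive control. Run in duplicate; ANOVA.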

[2] = tested on: Triticum aestivum; assay: Pre-emergence herbicidal activity against Triticum aestivum (wheat) assessed as reduction in aerial weight at 50 mol/ha relative to untreated control; assay type: functional; design: scale not given: the % may be the effect or the level left
In short: (§1)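 Wheat was grown in sterilized sand flats at near-neutral pH and treated pre-emergence at 6.4–19.6 kg/ha in acetone-, DMSO- or Tween 80-containing vehicles. Length of first leaf, aerial weight and radicular weight were compared with untreated control and scored 4 (100–80% reduction), 3 (79–50%), 2 (49–20%), 1 (19–1%) or 0 (increase). Atrazine 2.5 kg/ha was the positive control. Duplicate runs; ANOVA.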

[3] = tested on: Triticum aestivum; assay: Pre-emergence herbicidal activity against Triticum aestivum (wheat) assessed as reduction in radicular weight at 50 mol/ha relative to untreated control; assay type: functional; design: scale not given: the % may be the effect or the level left; in short: as §1
[4] = tested on: Triticum aestivum; assay: Post-emergence herbicidal activity against Triticum aestivum (wheat) at 50 mol/ha measured 10 days post compound application; assay type: functional, organism-based
In short: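 Post-emergence greenhouse test on T. aestivum, set up identically to the pre-emergence test: sterilized sand flats at near-neutral pH, application at 6.4–19.6 kg/ha in acetone/DMSO/water-based vehicles, and reduction of plant parameters versus untreated control scored on a 0–4 scale. Atrazine 2.5 kg/ha was the positive control. Duplicate; ANOVA.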

[5] = tested on: Triticum aestivum; assay: Pre-emergence herbicidal activity against Triticum aestivum (wheat) assessed as reduction in length of the first leaf at 50 mol/ha relative to untreated control; assay type: functional; design: scale not given: the % may be the effect or the level left; in short: as §1
[6] = tested on: Triticum aestivum; assay: Stimulation of plant growth parameters in Triticum aestivum (wheat) assessed as increase in aerial weight at 50 mol/ha; assay type: functional, organism-based; in short: as §1
[7] = tested on: Triticum aestivum; assay: Stimulation of plant growth parameters in Triticum aestivum (wheat) assessed as increase in radicular weight at 50 mol/ha; assay type: functional, organism-based; in short: as §1
[8] = tested on: Triticum aestivum; assay: Stimulation of plant growth parameters in Triticum aestivum (wheat) assessed as increase in length of the first leaf at 50 mol/ha; assay type: functional, organism-based
In short: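 Pre-emergence greenhouse whole-plant test on T. aestivum L. Seeds were grown in sterilized sand in celled flats, with the medium near neutral pH. Compound was applied in acetone/H₂O, DMSO/H₂O, acetone/DMSO or acetone/DMSO/H₂O/Tween 80 vehicle, at 6.4–19.6 kg/ha by weight. Length of first leaf was compared with untreated control, with a score of 0 marking an increase. Atrazine at 2.5 kg/ha was the positive control. Run in duplicate and analysed by ANOVA.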

SMILES	Activity [1] [%]	Activity [2]	Activity [3]	Activity [4]	Activity [5]	Activity [6]	Activity [7]	Activity [8]
O=C(O)c1ccc2no[n+]([O-])c2c1	100	1%	1%	inactive	1%	–	–	–
COC(=O)N/N=C/c1c(-c2ccccc2)no[n+]1[O-]	100	–	2%	–	2%	Active	–	–
O=Cc1ccc2no[n+]([O-])c2c1 [6-FORMYLBENZO[C][1,2,5]OXADIAZOLE1-OXIDE]	100	1%	–	–	2%	–	Active	–
NC(=S)N/N=C/c1c(-c2ccccc2)no[n+]1[O-]	100	–	3%	–	2%	Active	–	–
O=Cc1c(-c2ccccc2)no[n+]1[O-]	100	–	1%	–	1%	Active	–	–
Cc1c(/C=N/NC(N)=O)no[n+]1[O-]	89	4%	3%	–	–	–	–	–
COC(=O)N/N=C/c1ccc2c(c1)[n+]([O-])c(C)c(C)[n+]2[O-]	100	–	–	–	–	Active	Active	Active
CCCCCCNC(=O)N/N=C/c1no[n+]([O-])c1C	95	4%	3%	–	3%	–	–	–
O=C(c1ccc2c(c1)no[n+]2[O-])N1CCOCC1	100	3%	3%	–	3%	–	–	–
COCCNC(=O)c1ccc2c(c1)no[n+]2[O-]	100	1%	1%	–	2%	–	–	–
CCCCNC(=O)c1ccc2c(c1)no[n+]2[O-]	46	3%	3%	–	3%	–	–	–
COC(=O)N/N=C/c1no[n+]([O-])c1C	15	3%	–	–	3%	–	Active	–
Cc1c(C=O)no[n+]1[O-]	100	–	1%	–	1%	Active	–	–
Cc1c(C)[n+]([O-])c2cc(/C=N/NC(=O)NCCc3ccccc3)ccc2[n+]1[O-]	100	–	1%	–	–	Active	–	Active
[O-][n+]1onc(-c2ccccc2)c1CNc1ccc(Br)cc1	100	1%	1%	–	2%	–	–	–
COc1ccc(NCc2c(-c3ccccc3)no[n+]2[O-])cc1	100	1%	1%	–	1%	–	–	–
[O-][n+]1onc(-c2ccccc2)c1CCl	100	1%	1%	inactive	1%	–	–	–
COC(=O)N/N=C/c1ccc2nonc2c1	100	–	–	–	–	Active	Active	Active
[O-][n+]1onc(-c2ccccc2)c1CNc1ccc(Cl)cc1	100	1%	1%	–	1%	–	–	–
Cc1c(/C=N/NC(N)=S)no[n+]1[O-]	92	4%	4%	–	–	–	–	–
[O-][n+]1onc(-c2ccccc2)c1CN1CCN(c2ncccn2)CC1	100	inactive	inactive	inactive	inactive	–	–	–
O=C(NCCc1ccccc1)N/N=C/c1ccc2c(c1)no[n+]2[O-]	100	2%	2%	–	2%	–	–	–
COC(=O)N/N=C/c1ccc2c(c1)no[n+]2[O-]	75	1%	3%	–	1%	–	–	–
[O-][n+]1onc2ccccc21 [BENZO[C][1,2,5]OXADIAZOLE 1-OXIDE]	100	inactive	inactive	inactive	inactive	–	–	–
O=C1c2ccccc2C(=O)N1Cc1c(-c2ccccc2)no[n+]1[O-]	100	–	1%	–	–	Active	–	Active
Cc1ccc2no[n+]([O-])c2c1 [6-METHYLBENZO[C][1,2,5]OXADIAZOLE1-OXIDE]	100	3%	3%	–	3%	–	–	–
O=C(Nc1ccc(Cl)cc1)c1ccc2c(c1)no[n+]2[O-]	96	3%	4%	–	3%	–	–	–
